# T cell HTS: modulates CD8 T cell binding to vesicles; AID 2052; 330,000 tested, 0.068% active; response (vesicle binding), % at 7 µM; 2C CD8+ T cell-vesicle binding, flow cytometry; active compounds read low;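 active means response, share of CD8 T cells binding vesicles, and their 90th percentile fluorescence all below set limits, cut at about 80% in these data, passing the limit was not always enough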;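 further: values below 100% mean blocked vesicle binding to the CD8+ T cells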
#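 material = purified 2C TCR transgenic mouse naive CD8+ T cells | controls = Unloaded micro-vesicles (low), QL9 vesicles with 0.7% DMSO (high) | detection = cytometric PE anti-B7-1 and Alexa647 anti-CD8 signals after 1% paraformaldehyde fixation | incubation = binding step 1.5 h, 37 °C, antibody labelling 20 min, ice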
# MCL1-BIM inh: inhibitors of human MCL1 binding to BIM-BH3 peptide | Q07820 | GST-MCL1 / FITC-Bim-BH3 fluorescence polarization | inhibition, % at 10.9 µM | 320,000 tested, 0.68% active | AID 2057;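 active means inhibition above the mean inhibition of all tested compounds plus 3 SD, set per campaign, cut at about 40% in these data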;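 further: higher means more loss of mP so more displacement of Bim peptide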
# Mcl1 Noxa PPI: Mcl-1/Noxa interaction inhibition. TR-FRET Mcl-1/Noxa peptide binding, 2 h. 220,000 tested, 1.5% active. AID 1022. inhibition, % at 21.7 µM;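 active means compounds that cut the protein-peptide binding signal by more than 50% relative to plate controls in a single-dose test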;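 further: His-tagged Mcl-1 with rhodamine Noxa BH3 peptide and terbium anti-His antibody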
# Mcl-1 Bim block: inhibitors of Bim-Mcl-1 interaction, human | inhibition, % at 10 µM | 190,000 tested, 0.1% active | Bead-based flow cytometry, Bim peptide-Mcl-1 binding | Q07820; in the data active means inhibition above about 40%
# DSG3 Ab inh: human desmoglein-3 autoantibody binding inhibition | DSG3-coupled beads, scFv-anti-DSG3-GFP binding, flow cytometry; active compounds read low | AID 588358 | 310,000 tested, 0.48% active | P32926 | binding (percent of control), % at 10 µM;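 active means binding more than 3 SD below its plate's average and above zero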;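 further: hits lower antibody fragment binding to DSG3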
# Target sequence (P32926 whole entry, looked up, the tested form may be a part): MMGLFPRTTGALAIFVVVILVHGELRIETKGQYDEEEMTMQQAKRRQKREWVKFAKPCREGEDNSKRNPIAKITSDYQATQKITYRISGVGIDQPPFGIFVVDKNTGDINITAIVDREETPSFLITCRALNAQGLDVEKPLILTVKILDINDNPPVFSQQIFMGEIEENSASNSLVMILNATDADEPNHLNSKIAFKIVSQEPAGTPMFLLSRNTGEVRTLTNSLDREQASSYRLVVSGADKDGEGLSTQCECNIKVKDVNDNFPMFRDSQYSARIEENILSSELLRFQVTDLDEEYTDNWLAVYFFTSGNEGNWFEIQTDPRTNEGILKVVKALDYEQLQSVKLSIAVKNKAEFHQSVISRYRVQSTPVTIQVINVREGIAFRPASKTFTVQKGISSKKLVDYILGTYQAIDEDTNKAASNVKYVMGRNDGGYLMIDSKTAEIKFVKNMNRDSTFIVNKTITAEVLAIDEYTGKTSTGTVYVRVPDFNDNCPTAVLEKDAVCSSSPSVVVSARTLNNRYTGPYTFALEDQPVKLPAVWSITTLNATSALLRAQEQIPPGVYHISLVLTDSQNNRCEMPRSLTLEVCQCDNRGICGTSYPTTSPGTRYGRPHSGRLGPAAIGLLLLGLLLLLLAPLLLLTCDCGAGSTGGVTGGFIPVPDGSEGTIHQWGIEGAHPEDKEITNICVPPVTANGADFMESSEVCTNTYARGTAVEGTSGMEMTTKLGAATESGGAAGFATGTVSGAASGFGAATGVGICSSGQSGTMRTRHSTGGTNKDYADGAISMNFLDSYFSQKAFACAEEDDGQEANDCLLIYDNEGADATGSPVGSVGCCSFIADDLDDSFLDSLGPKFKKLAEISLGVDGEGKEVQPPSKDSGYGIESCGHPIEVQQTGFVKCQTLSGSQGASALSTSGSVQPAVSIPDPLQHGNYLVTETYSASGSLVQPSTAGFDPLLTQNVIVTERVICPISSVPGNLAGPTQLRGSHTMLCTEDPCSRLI
# Mcl1 Bid PPI: Mcl-1/Bid interaction inhibition; Q07820; TR-FRET Mcl-1/Bid-Dy647 peptide binding, 1536-well; inhibition, % at 21.7 µM; 220,000 tested, 0.97% active; AID 1021;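 active means compounds that cut the binding signal by more than half at the single screening dose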;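 further: His-tagged Mcl-1 with europium anti-His antibody binding Bid BH3 peptide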
# Numbers stand for hits; . = inactive; / = not tested or not shown. The list is not random: actives were taken first. Their share in the collection is about 2.3%.
SMILES,T cell HTS,MCL1-BIM inh,Mcl1 Noxa PPI,Mcl-1 Bim block,DSG3 Ab inh,Mcl1 Bid PPI
CC(Oc1ccc(Cl)cc1Cl)C(=O)N(C)c1ccccc1 (stereo not given),.,.,.,.,.,94
O=C(COC(=O)CCC(=O)c1ccc(F)cc1)Nc1ccccc1,.,.,.,.,.,.
COc1ccc(CNS(=O)(=O)c2ccc(F)c(C(=O)Nc3ccc(OC)cc3)c2)cc1,.,.,53,.,.,.
Cc1c(NC2=C(Cl)C(=O)N(c3ccccc3)C2=O)c(=O)n(-c2ccccc2)n1C,.,.,.,.,.,.
CS(=O)(=O)c1ccc(N2CCN(S(=O)(=O)c3cccs3)CC2)c([N+](=O)[O-])c1,.,.,/,/,.,/
Cc1ccc(C2=[N+]([O-])C3(CCCCC/C3=N\NC(N)=O)N(O)C2(C)C)o1 (stereo not given),.,.,.,.,.,.
CC(/C=N/NC(=O)CSc1nnc(SCc2ccccc2)s1)=C\c1ccco1,.,.,51,.,.,.
COc1ccc(C(=O)C=Cc2ccc(OCc3ccccc3)c(OC)c2)cc1OC,/,/,/,/,.,/
O=C(Cc1ccccc1)Nc1ccc(NC(=O)c2cccs2)cc1Cl,.,.,.,.,72,.
Cc1c(N2C(=O)/C(=C\c3ccccc3O)SC2=S)c(=O)n(-c2ccccc2)n1C,.,.,.,/,.,.
CN1/C(=C\P(=O)(N(C)C)N(C)C)C(C)(C)c2ccccc21,.,46.8,.,.,.,.
Cc1cc(C)cc(NC(=O)CN2CCC(NC(=O)c3ccccc3F)CC2)c1,.,.,/,/,.,/
COc1ccc(/C=C2\C(=O)NC(=S)N2C(=O)c2ccc(F)cc2)cc1,.,.,64,.,.,81
Cc1cc(O)cc2c(=O)c3ccccc3sc12,.,.,59.0,.,.,.
C=CSc1sc(Cl)c(N(CC)CC)c1[N+](=O)[O-],.,.,52,.,.,.
O=C(COC(=O)c1cc(S(=O)(=O)N2CCOCC2)ccc1Cl)c1ccc[nH]1,/,/,/,/,.,/
CCN1C(=O)c2cccc3c(NC(=O)C4CCCCC4)ccc1c23,.,.,.,.,.,83
c1ccc(-c2nccc(-c3ccc(-n4cnc5ccccc54)cc3)n2)cc1,.,.,.,.,.,55
Cc1cccc(S(=O)(=O)C(C#N)c2nc3ccccc3nc2N2CCCC2)c1 (stereo not given),.,.,.,.,.,.
O=C1OCCN1C(=O)[C@H]1[C@H](c2ccc(F)cc2)C(c2ccc(F)cc2)=NN1c1ccccc1,.,.,.,60,.,.
Cc1cc2cc(CNC(=O)C(C)Oc3ccccc3)ccc2n1C (stereo not given),.,41,.,/,.,.
Cc1cnc(C(=O)N(CC(C)C)c2c(N)n(CC(C)C)c(=O)[nH]c2=O)cn1,/,/,/,/,.,/
COc1ccccc1C(=O)N/C(=C\c1cn(S(=O)(=O)N(C)C)c2ccccc12)C(=O)N1CCN(C)CC1,/,/,/,/,.,/
COc1cc2c(-c3ccccc3)c(C)oc2cc1/C=N/NC(N)=S,.,.,/,/,.,/
O=C(Nc1cccc(-c2csc(-c3ccccc3)n2)c1)c1cccs1,.,.,.,.,.,96
SMILES,T cell HTS,MCL1-BIM inh,Mcl1 Noxa PPI,Mcl-1 Bim block,DSG3 Ab inh,Mcl1 Bid PPI
Oc1c(Cl)cc(CN2CCOCC2)c2cccnc12,.,.,/,/,.,/
Cc1ccc(S(=O)(=O)N(C)C[C@H]2OCCCC[C@@H](C)Oc3ccc(NC(=O)Cc4ccccc4)cc3C(=O)N([C@H](C)CO)C[C@@H]2C)cc1,/,/,/,/,.,/
N#CCCn1cc(/C=C/C(=O)O)c(-c2ccc(F)cc2)n1,.,.,.,.,.,.
CC(=O)OC[C@]12CC[C@H]3[C@@](C)(CC[C@H]4C(C)(C)CCC[C@]34C)[C@@H]1C[C@@H](C1=CC(=O)O[C@@H]1OC(C)=O)O2,0.0,/,/,/,/,/
Nc1c2c(nc3ccc(Br)cc13)N(C1CCCCC1)CC2,.,.,68,.,/,.
CCN(c1ccc(NC(=O)CCNC(=O)c2ccco2)cc1)C(C)C,.,.,75,.,.,.
CN(C)CCCNCC(=O)Nc1ccccc1N1CCOCC1,.,.,.,.,.,62
COc1ccc(/C=N/n2c(-c3cc(C)[nH]n3)n[nH]c2=S)cc1,.,.,.,/,/,.
COc1ccc(Cl)cc1C(=O)C1CCCN(Cc2cnc(N3CCOCC3)s2)C1 (stereo not given),.,.,.,.,28,.
CCC(=O)c1cn(CC(=O)Nc2ccc(F)cc2)c2ccccc12,/,/,/,/,.,/

# From PubChem BioAssay
